Reference: paper PMC4317570 (Cell metabolism, 2015)

Assays:
RORγ [1] = target: T1, RORγ (Mus musculus, UniProt P51450); assay: RORγ reporter assay in mammalian cells; type: cell-based; conditions: mammalian cells (HEK293T)
T1 sequence (P51450 267-516 limits assumed): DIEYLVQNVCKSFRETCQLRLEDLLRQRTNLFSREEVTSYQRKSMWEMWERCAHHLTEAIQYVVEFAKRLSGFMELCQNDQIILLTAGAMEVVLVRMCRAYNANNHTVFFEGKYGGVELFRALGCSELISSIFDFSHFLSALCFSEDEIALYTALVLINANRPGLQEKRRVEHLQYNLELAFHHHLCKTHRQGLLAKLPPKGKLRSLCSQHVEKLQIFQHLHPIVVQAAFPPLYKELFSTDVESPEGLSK
Outline: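 HEK293T cells are co-transfected with a RORγ-gal4 fusion plus a GAL4 UAS firefly luciferase reporter (luc2p) and exposed to test compound. Luciferase activity is the read-out. Data are averages of technical triplicates ± standard deviation, representative of n=6 experiments. Statistics use two-tailed unpaired Student's t-test on aggregated experiments.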

RORγ LBD [2] = assay: Fluorescein-NCOA2 coactivator peptide recruitment, fluorescence polarization; type: biochemical; conditions: fluoresceinated NCOA2 peptide, holo vs apo receptor
RORγ LBD [3] = assay: CD thermal denaturation of RORγ LBD, apo vs holo; type: binding; conditions: holo vs apo receptor
RORγ [4] = target: RORγ (Mus musculus, UniProt P51450); assay: RORγ-gal4/UAS luciferase reporter in insect cells grown in sterol-free CDM; type: cell-based
Outline: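 Drosophila Kc167 cells are kept in continuous culture in lipid-free chemically defined medium: 40% Grace's medium, 10% Murashige–Skoog micronutrients, 1% NEAS, 1 mM pyruvate, 2% ITS-A and 1% Pluronic F-68. Cells are transiently transfected with RORγ-gal4 plus a UAS luc2p firefly luciferase reporter (minimal hsp70 promoter), then treated with test compound. EC50 is derived from reporter activity. Each compound is tested at least twice in technical triplicates ± standard deviation.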

[5] = test system: Sc4mol-/- naïve CD4+ T cells; assay: Th17 cell polarization of RORγt-cre Sc4mol-/- naïve CD4+ T cells; type: cell-based, mouse
[6] = test system: RORγ reporter activity in SXLT cells; assay: Full length RORγ reporter; type: cell-based; conditions: media supplemented with compound, Fdft1-/- SXLT cells
Outline: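 Fdft1−/− SXLT cells are transfected with a full-length RORγ construct driving a firefly luciferase reporter from an endogenous Il-23r enhancer element. Test compound is added to the medium, and luciferase activity is read. Data are technical triplicates ± standard deviation, representative of n=4 experiments. Comparison is by two-tailed unpaired Student's t-test on aggregated experiments.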

RORγ LBD [7] = assay: Competition binding with fluorescein-labeled 25-hydroxycholesterol; conditions: recombinant RORγ
[8] = test system: RORγ reporter activity in U937ROR cells; type: cell-based; conditions: media supplemented with exogenous cholesterol

CC(C)=CCCC(C)C1CCC2(C)C3=CCC4C(C)(CO)C(O)CCC4(C)C3CCC12C (stereo not drawn) [4α–hydroxymethyl,4β,14α-dimethyl-cholesta-7,24-dien-3-ol]
RORγ reporter activity in mammalian cells (RORγ [1]): no activity

CC(C)CCC[C@@H](C)[C@H]1CC[C@H]2C3=CCC4[C@H](C(=O)O)[C@@H](O)CC[C@]4(C)[C@H]3CC[C@]12C (stereo partly drawn) [4ACD7, 4α-carboxy-cholest-7-en-3β-ol]
Co-activator peptide recruitment to RORγ (RORγ LBD [2]): promote the recruitment | Thermal stability of the RORγ LBD (RORγ LBD [3]): increase stability

CC(C)=CCC[C@@H](C)[C@H]1CC[C@@]2(C)C3=CCC4[C@](C)(C=O)C(O)CC[C@]4(C)[C@H]3CC[C@]12C (stereo partly drawn) [4α–formyl,4β,14α-dimethyl-cholesta-7,24-dien-3-ol]
EC50 (RORγ [4]): 150 to 500 nM | RORγ reporter activity in mammalian cells (RORγ [1]): no activity

CC(C)=CCC[C@@H](C)[C@H]1CC=C2C3=C(CC[C@@]21C)[C@@]1(C)CCC(O)C(C)(C)C1CC3 (stereo partly drawn) [FF-MAS, 4α,4β-dimethyl-cholesta-8,14,24-trien-3-ol, reference compound]
RORγ reporter activity in mammalian cells (RORγ [1]): weak agonist

CC(C)CCC[C@@H](C)[C@H]1CC[C@H]2[C@@H]3CC=C4C[C@@H](O)CC[C@]4(C)[C@H]3CC[C@]12C [cholesterol, reference compound]
Th17 polarization defect of Sc4mol-/- T cells ([5]; supplementation of media): could not be alleviated

CC(C)=CCC/C(C)=C/CC/C(C)=C/CC/C=C(\C)CC/C=C(\C)CCC=C(C)C [squalene]
Rescue of full length RORγ reporter activity in SXLT cells [6]: partially rescue

CC(C)=CCC[C@@H](C)[C@H]1CC[C@H]2C3=C(CC[C@]12C)[C@@]1(C)CCC(O)C(C)(C)C1CC3 (stereo partly drawn) [T-MAS, 4α,4β-dimethyl-cholesta-8,24-dien-3-ol]
Binding to RORγ (RORγ LBD [7]): bind very weakly if at all

CC(C)=CCC[C@@H](C)[C@H]1CC[C@@]2(C)C3=C(CC[C@]12C)[C@@]1(C)CC[C@H](O)C(C)(C)[C@@H]1CC3 [lanosterol, 14α,4α,4β-trimethyl-cholesta-8,24-dien-3-ol]
RORγ reporter activity in insect cells (RORγ [4]; higher concentrations): significant RORγ reporter activity | RORγ reporter activity in insect cells (RORγ [4]; physiological concentrations (1 μM)): little to no activity

CC[C@H](C)C(=O)O[C@H]1C[C@@H](C)C=C2C=C[C@H](C)[C@H](CC[C@@H]3C[C@@H](O)CC(=O)O3)[C@H]21 [lovastatin]
RORγ reporter activity in U937ROR cells [8]: inhibited in a dose dependent fashion

CC(C)=CCC[C@@H](C)[C@H]1CC[C@H]2C3=C(CC[C@]12C)[C@@]1(C)CCC(O)[C@@](C)(C(=O)O)C1CC3 (stereo partly drawn) [4ACD8, 4α–carboxy, 4β-methyl-cholesta-8,24-dien-3-ol]
RORγ reporter activity in mammalian cells (RORγ [1]): specific agonist activity | Co-activator peptide recruitment to RORγ (RORγ LBD [2]): promoted co-activator peptide recruitment | Thermal stability of the RORγ LBD (RORγ LBD [3]): increased the thermal stability | Th17 cell differentiation in Sc4mol-/- naïve CD4+ T cells ([5]; 1 μM added to media): rescues Th17 cell differentiation

C=CCN(C)CCCCCCOc1ccc(C(=O)c2ccc(Br)cc2)c(F)c1.O=C(O)/C=C/C(=O)O [Ro 48-8071 fumarate]
RORγ reporter activity in U937ROR cells [8]: inhibited in a dose dependent fashion
